Assay results: ChEMBL document CHEMBL4732148 (Eur J Med Chem, 2021)
Activity calls are given as the source filed them. No cut-off for these calls is given here.

What was measured:
[1] = Cytotoxicity against HEK293 cells assessed as reduction in cell viability measured after 96 hrs by celltiter-glo assay; format: cell-based; settings: human, read-out: TC50
[2] = Cytotoxicity against human Huh-7 cells assessed as reduction in cell viability measured after 48 hrs in presence of ENT1 inhibitor NBTI […]; format: cell-based; settings: with NBTI (ENT1 inhibitor; concentration not stated), read-out: TC50
HepG2 = experiment: Cytotoxicity against human HepG2 cells assessed as reduction in cell viability measured after 96 hrs by celltiter-glo assay; format: functional; settings: read-out: TC50 (the source's name)
[3] = Cytotoxicity against human BXPC-3 cells assessed as reduction in cell viability measured after 96 hrs by celltiter-glo assay; format: cell-based; settings: read-out: TC50
Hepatitis C virus [4] = experiment: Antiviral activity against HCV infected in human Huh-7 cells assessed as reduction in viral replication at 500 nM measured within 6 hrs by luciferase reporter gene assay; format: functional, Hepacivirus hominis; set-up: scale not given: the % may be the effect or the level left; settings: time hrs <=6
Procedure, shortened: (§1)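 Huh7 luciferase replicon cells treated with 500 nM compound or mock for up to 48 h. Cells were lysed at various times and the lysates snap-frozen in liquid nitrogen. All lysates were then assayed for luciferase together.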

[5] = Stability in pH 8 aqueous buffer assessed as parent compound remaining at 200 uM measured after 4 hrs by UV spectrophotometry; format: physicochemical; settings: read-out: Stabilty
Procedure, shortened: (§2)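 Compound diluted to […] in aqueous buffers at pH 1.0, 2.0, 4.0, 6.0 or 8.0 and held 4 h at 40 °C. Intact prodrug separated by reverse-phase HPLC. 260 nm peak area after incubation compared with untreated prodrug, giving % remaining.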

[6] = Cytotoxicity against human MCF7 cells assessed as reduction in cell viability measured after 96 hrs by celltiter-glo assay; format: cell-based; settings: read-out: TC50
Hepatitis C virus [7] = experiment: Antiviral activity against HCV infected in human Huh-7 cells assessed as reduction in viral replication at 25 to 1000 nM measured after 48 hrs in presence of deoxycytidine by luciferase reporter gene assay; format: functional, organism-based; settings: Hepacivirus hominis, dose 25-1000 nM
Procedure, shortened: (§3)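 Huh7 cells carrying an HCV luciferase replicon, grown in DMEM with 10% FBS and G418. Cells treated 48 h continuously with compound at 25–1,000 nM, either alone or together with 50 µM cytidine or 2′-deoxycytidine. Luciferase activity read in lysates. Three biological replicates, SD.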

[8] = Stability in pH 1 aqueous buffer assessed as parent compound remaining at 200 uM measured after 4 hrs by UV spectrophotometry; format: physicochemical; settings: read-out: Stabilty; procedure, shortened: as §2
Hepatitis C virus [9] = experiment: Antiviral activity against HCV infected in human Huh-7 cells assessed as reduction in viral replication measured after 48 hrs by luciferase reporter gene assay; format: functional, organism-based, Hepacivirus hominis; settings: Huh-7, 48 h
Procedure, shortened: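 Replicon-bearing Huh7 cells seeded at 10,000/well and allowed to attach for 24 h at 37 °C. Triplicate biological wells then treated 48 h with compound in DMEM, 10% FBS, 0.5% DMSO final. Bright-Glo luminescence expressed relative to untreated cells. IC50 from a four-parameter logistic fit.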

[10] = Toxicity in human Huh-7 cells assessed as reduction in cell viability measured after 96 hrs by celltiter-glo assay; format: cell-based; settings: read-out: TC50
Hepatitis C virus [11] = experiment: Antiviral activity against HCV infected in human Huh-7 cells assessed as reduction in viral replication preincubated for 2 hrs followed by replacement with fresh culture medium and measured after 46 hrs by luciferase reporter gene assay; format: functional, organism-based, Hepacivirus hominis
Procedure, shortened: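 HCV luciferase-replicon Huh7 cells were seeded at 10,000 cells/well and allowed 24 h to attach. Three biological replicates were exposed to graded compound in DMEM/10% FBS/0.5% DMSO for 2 h only, then the medium was replaced with fresh growth medium for 46 h at 37 °C.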

[12] = Stability in pH 6 aqueous buffer assessed as parent compound remaining at 200 uM measured after 4 hrs by UV spectrophotometry; format: physicochemical; settings: read-out: Stabilty; procedure, shortened: as §2
Hepatitis C virus [13] = experiment: Antiviral activity against HCV infected in human Huh-7 cells assessed as reduction in viral replication at 25 to 1000 nM measured after 48 hrs in presence of cytidine by luciferase reporter gene assay; format: functional, organism-based; settings: Hepacivirus hominis, dose 25-1000 nM; procedure, shortened: as §3
[14] = Stability in pH 2 aqueous buffer assessed as parent compound remaining at 200 uM measured after 4 hrs by UV spectrophotometry; format: physicochemical; settings: read-out: Stabilty; procedure, shortened: as §2
[15] = Stability in pH 4 aqueous buffer assessed as parent compound remaining at 200 uM measured after 4 hrs by UV spectrophotometry; format: physicochemical; settings: read-out: Stabilty; procedure, shortened: as §2
Hepatitis C virus [16] = experiment: Antiviral activity against HCV infected in human Huh-7 cells assessed as reduction in viral replication measured after 48 hrs in presence of human carboxylesterase 1/2 inhibitor benzil by luciferase reporter gene assay; format: functional, organism-based, Hepacivirus hominis; settings: Huh-7, 48 h
Procedure, shortened: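 Huh7 cells carrying an HCV luciferase-reporter replicon, grown with 10% FBS and G418, were seeded at 10,000 cells/well and left 24 h to attach. Three biological replicates were treated with graded compound in DMEM/10% FBS/0.5% DMSO with benzil present, for 48 h at 37 °C. Bright-Glo luciferase was read, and IC50 came from a four-parameter logistic fit.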

[17] = Ratio of gemcitabine TC50 to test compound TC50 for cytotoxicity against human MCF7 cells assessed as reduction in cell viability; format: cell-based
Hepatitis C virus [18] = experiment: Synergistic antiviral activity against HCV infected in human Huh-7 cells assessed as reduction in viral replication measured after 48 hrs in presence of NS5B inhibitor PSI-6130. by luciferase reporter gene assay; format: functional, organism-based; settings: Hepacivirus hominis
[19] = Ratio of gemcitabine TC50 to test compound TC50 for cytotoxicity against human BXPC-3 cells assessed as reduction in cell viability; format: cell-based
[20] = Ratio of IC50 for antiviral activity against HCV infected in human Huh-7 cells in presence of human carboxylesterase 1/2 inhibitor benzil to antiviral activity against HCV infected in human Huh-7 cells in absence of human carboxyesterases1/2 inhibitor benzil; format: functional, Hepacivirus hominis
[21] = Cytotoxicity against human Huh-7 cells assessed as reduction in cell viability measured after 48 hrs by celltiter-glo assay; format: cell-based; settings: read-out: TC50
Hepatitis C virus [22] = experiment: Synergistic antiviral activity against HCV infected in human Huh-7 cells assessed as reduction in viral replication measured after 48 hrs in presence of NS5A inhibitor daclatasvir. by luciferase reporter gene assay; format: functional, organism-based; settings: Hepacivirus hominis
Procedure, shortened: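 Replicon Huh7 cells treated 48 h with compound across 0.001–10,000 nM, each series at a fixed daclatasvir level from 0.005–0.025 nM. Luciferase read as above. A, B and C from the fits gave compound IC50 at each daclatasvir concentration, and these were plotted on an isobologram.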

Hepatitis C virus [23] = experiment: Antiviral activity against HCV infected in human Huh-7 cells assessed as reduction in viral replication at 500 nM measured after 36 hrs by luciferase reporter gene assay; format: functional, organism-based; settings: Hepacivirus hominis; procedure, shortened: as §1
Hepatitis C virus [24] = experiment: Antiviral activity against HCV infected in human Huh-7 cells assessed as reduction in viral replication at 500 nM measured after 24 to 30 hrs by luciferase reporter gene assay; format: functional, Hepacivirus hominis; set-up: scale not given: the % may be the effect or the level left; settings: time 24-30 hrs; procedure, shortened: as §1
Hepatitis C virus [25] = experiment: Antiviral activity against HCV infected in human Huh-7 cells assessed as reduction in viral replication at 500 nM measured after 48 hrs by luciferase reporter gene assay; format: functional, organism-based; settings: Hepacivirus hominis; procedure, shortened: as §1
Hepatitis C virus [26] = experiment: Ratio of IC50 for antiviral activity against HCV infected in human Huh-7 cells assessed as reduction in viral replication preincubated for 2 hrs followed by replacement with fresh culture medium and measured after 46 hrs by luciferase reporter gene assay to IC50 for antiviral activity against HCV infected in human Huh-7 cells assessed as reduction in viral replication measured after 48 hrs by …; format: functional, Hepacivirus hominis
Hepatitis C virus [27] = experiment: Antiviral activity against HCV infected in human Huh-7 cells assessed as reduction in viral replication measured after 48 hrs in presence of esterase inhibitor bis-p-nitrophenyl phosphate by luciferase reporter gene assay; format: functional, organism-based, Hepacivirus hominis; settings: Huh-7, 48 h
[28] = Ratio of IC50 for antiviral activity against HCV infected in human Huh-7 cells in presence of esterase inhibitor bis-p-nitrophenyl phosphate to antiviral activity against HCV infected in human Huh-7 cells in absence of esterase inhibitor bis-p-nitrophenyl phosphate; format: functional, Hepacivirus hominis
[29] = Prodrug conversion assessed as human carboxylesterase 1/2-mediated gemcitabine release measured after 1 hr by HPLC analysis; format: ADME

SMILES	CC50 at 96 h [1] [nM]	CC50 at 48 h [2] [nM]	CC50 (HepG2) [nM]	CC50 at 96 h [3] [nM]	remaining at 4 h, 200 µM [5] [%]	CC50 at 96 h [6] [nM]	Activity (Hepatitis C virus [7])	remaining at 4 h, 200 µM [8] [%]	IC50 (Hepatitis C virus [9]) [nM]	CC50 at 96 h [10] [nM]	IC50 (Hepatitis C virus [11]) [nM]	remaining at 4 h, 200 µM [12] [%]	Activity (Hepatitis C virus [13])	remaining at 4 h, 200 µM [14] [%]	remaining at 4 h, 200 µM [15] [%]	other results
Nc1ccn([C@@H]2O[C@H](CO)[C@@H](O)C2(F)F)c(=O)n1 [GEMCITABINE]	560	> 500000	310	2.9	100	67	inactive	79	58	3400	170	100	inactive	88	98	Activity (Hepatitis C virus [4]): 50%
COc1cc(C(=O)Nc2ccn([C@@H]3O[C@H](CO)[C@@H](O)C3(F)F)c(=O)n2)cc(OC)c1OC	1300	398000	1700	1800	82.7	570	inactive	86	49.3	5100	2800	99.5	inactive	87	98.6	IC50 (Hepatitis C virus [16]): 125 nM; selectivity ratio [17]: ≤ 24; Activity (Hepatitis C virus [18]): Active; selectivity ratio [19]: ≤ 620; Ratio IC50 [20]: 2.5; CC50 at 48 h [21]: 490000 nM; Activity (Hepatitis C virus [22]): Active; Activity (Hepatitis C virus [23]): Active; Activity (Hepatitis C virus [24]): 50%; Activity (Hepatitis C virus [25]): Active; Ratio IC50 (Hepatitis C virus [26]): 56; IC50 (Hepatitis C virus [27]): 81 nM; Ratio IC50 [28]: 1.6; Drug metabolism [29]: Metabolite_Detected
